Data taken from ChEMBL document CHEMBL1155976, “Synthesis and preliminary pharmacological evaluation of imidazo[2,1-f]purine-2,4-dione derivatives” (Eur J Med Chem, 2009).
Blank lines part the entries; values can stand above or below the compound they belong to. Calls of active or inactive are those of the source. No cut-off for these calls is given here.

Key:
D(2) dopamine receptor = D(2) dopamine receptor (Rattus norvegicus, UniProt P61169); test: Displacement of [3H]spiperone from dopamine D2 receptor in rat striatum membrane after 30 mins by liquid scintillation counting; format: cell membranes
How it was run: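 Rat striatum homogenised in 50 mM potassium phosphate pH 7.4 and spun twice at 20000 × g. Membranes (3 mg wet weight) incubated with 1 nM [3H]-spiperone and test agent in 0.5 ml for 30 min at 37 °C. Nonspecific binding with (+)butaclamol. GF/B filtration, two washes with ice-cold buffer, scintillation counting; Ki from ≥3 experiments, 10 concentrations in triplicate.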

[1] = molecular target: 5-hydroxytryptamine receptor 2A (Rattus norvegicus, UniProt P14842); test: Displacement of [3H]ketanserin from 5HT2A receptor in rat cerebral cortex after 20 mins by liquid scintillation counting; format: tissue-based
How it was run: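 Rat cerebral cortex homogenised in 50 mM Tris-HCl pH 7.7, spun at 32000 × g, preincubated 10 min at 37 °C, resuspended in 50 volumes. Incubated with 0.6 nM [3H]-ketanserin and test agent (10^-10 to 10^-4 M) at 37 °C for 20 min; mianserin as displacer. GF/B filtration, scintillation counting; Ki from ≥3 experiments, 10 concentrations in triplicate.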

[2] = molecular target: T1, 5-hydroxytryptamine receptor 1A (Rattus norvegicus, UniProt P19327); test: Displacement of [3H]8-OH-DPAT from 5HT1A receptor in rat cerebral cortex after 15 mins by liquid scintillation counting; format: tissue-based
T1 sequence (P19327 whole entry): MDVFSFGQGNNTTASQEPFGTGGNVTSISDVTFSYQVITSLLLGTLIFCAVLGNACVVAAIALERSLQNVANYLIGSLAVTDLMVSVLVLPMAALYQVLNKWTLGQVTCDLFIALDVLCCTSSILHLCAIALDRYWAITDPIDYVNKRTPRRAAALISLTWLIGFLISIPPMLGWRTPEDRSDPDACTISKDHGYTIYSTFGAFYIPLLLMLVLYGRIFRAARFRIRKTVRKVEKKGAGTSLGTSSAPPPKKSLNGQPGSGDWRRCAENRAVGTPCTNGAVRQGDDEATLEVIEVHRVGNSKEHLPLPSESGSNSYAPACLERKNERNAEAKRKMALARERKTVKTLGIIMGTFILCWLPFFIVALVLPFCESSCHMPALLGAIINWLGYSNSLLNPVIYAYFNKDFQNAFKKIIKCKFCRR

Mus musculus [3] = test: Agonist activity at 5HT1A receptor in ip dosed Swiss albino mouse assessed as decrease in rectal temperature; format: functional, organism-based
How it was run: (§1)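 Male Albino Swiss mice (24–28 g), free food and water, room at 20 ± 1 °C; test agent suspended in 1% aqueous Tween 80, given ip at 10 ml/kg. Rectal temperature read with a thermometer at 30, 60, 90 and 120 min after dosing. Result expressed as Δt from basal temperature taken at the start; six to ten animals per group, each used once.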

Mus musculus [4] = test: Agonist activity at 5HT1A receptor in Swiss albino mouse assessed as decrease in rectal temperature at 5 mg/kg, ip after 90 mins; format: functional, organism-based; design: dose 5 mg/kg; how it was run: as §1
Mus musculus [5] = test: Agonist activity at 5HT1A receptor in Swiss albino mouse assessed as decrease in rectal temperature at 10 mg/kg, ip after 60 mins; format: functional, organism-based; design: dose 10 mg/kg; how it was run: as §1
Mus musculus [6] = test: Agonist activity at 5HT1A receptor in Swiss albino mouse assessed as decrease in rectal temperature at 5 mg/kg, ip after 60 mins; format: functional, organism-based; design: dose 5 mg/kg; how it was run: as §1
Mus musculus [7] = test: Agonist activity at 5HT1A receptor in Swiss albino mouse assessed as decrease in rectal temperature at 10 mg/kg, ip after 30 mins; format: functional, organism-based; design: dose 10 mg/kg; how it was run: as §1
Mus musculus [8] = test: Agonist activity at 5HT1A receptor in Swiss albino mouse assessed as decrease in rectal temperature at 5 mg/kg, ip after 30 mins; format: functional, organism-based; design: dose 5 mg/kg; how it was run: as §1
Mus musculus [9] = test: Agonist activity at 5HT1A receptor in Swiss albino mouse assessed as decrease in rectal temperature at 10 mg/kg, ip after 90 mins; format: functional, organism-based; design: dose 10 mg/kg; how it was run: as §1
Mus musculus [10] = test: Agonist activity at 5HT1A receptor in Swiss albino mouse assessed as decrease in rectal temperature at 5 mg/kg, ip after 120 mins; format: functional, organism-based; design: dose 5 mg/kg; how it was run: as §1
Mus musculus [11] = test: Agonist activity at 5HT1A receptor in Swiss albino mouse assessed as decrease in rectal temperature at 10 mg/kg, ip after 30 mins in presence of WAY 100635 administered 15 mins before drug challenge; format: functional, organism-based; design: dose 10 mg/kg
How it was run: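 Male Albino Swiss mice (24–28 g). WAY 100635 (0.1 mg/kg, sc, in distilled water) given 15 min before test agent (ip, suspended in 1% Tween 80, 10 ml/kg). Rectal temperature recorded 30 and 60 min after test agent injection. Expressed as Δt versus basal temperature at the start of the experiment.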

Rattus norvegicus = test: Behavioral activity in Wistar rat assessed as reduction of 8-OH-DPAT-induced lower lip retraction at 10 to 20 mg/kg, ip administered 45 mins before 8-OH-DPAT challenge; format: functional, organism-based
Mus musculus [12] = test: Anxiolytic activity in Swiss albino mouse assessed as number of punished crossings at 10 mg/kg, ip administered 30 mins before test measured for 60s by four plate test; format: functional; conditions: route intraperitoneal
How it was run: (§2)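 Male Albino Swiss mice. Box with four metal floor plates separated by 4 mm gaps; 120 V between adjacent plates for 0.5 s delivered on crossing. Mice explored 15 s before testing. Agent (ip, 1% Tween 80) given 30 min before the test. Punished crossings counted; n = 10 mice per group, mean ± SEM.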

Mus musculus [13] = test: Anxiolytic activity in Swiss albino mouse assessed as number of punished crossings at 20 mg/kg, ip. administered 30 mins before test measured for 60s by four plate test; format: functional; how it was run: as §2
Mus musculus [14] = test: Antidepressant activity in Swiss albino mouse assessed as reduction of immobility time at 10 mg/kg, ip administered 30 mins before test by forced swimming test; format: functional; conditions: route intraperitoneal
How it was run: (§3)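 Male Albino Swiss mice (24–28 g); agent suspended in 1% aqueous Tween 80, ip 10 ml/kg, 30 min before the test. Total immobility time scored over the last 4 min of a 6-min swim session. n = 8–10 mice per group; mean ± SEM, compared with vehicle.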

Mus musculus [15] = test: Antidepressant activity in Swiss albino mouse assessed as reduction of immobility time at 20 mg/kg, ip administered 30 mins before test by forced swimming test; format: functional; conditions: route intraperitoneal; how it was run: as §3
Mus musculus [16] = test: Antidepressant activity in Swiss albino mouse assessed as reduction of immobility time at 30 mg/kg, ip administered 30 mins before test by forced swimming test; format: functional; conditions: route intraperitoneal; how it was run: as §3
Mus musculus [17] = test: Sedative activity in Swiss albino mouse assessed as reduction on spontaneous locomotor activity at 20 mg/kg, ip administered 30 mins before test measured for 6 mins; format: ADME, organism-based; design: dose 20 mg/kg, route intraperitoneal; conditions: in vivo, 0.1 h
How it was run: (§4)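 Male Albino Swiss mice (24–28 g); agent ip in 1% Tween 80, 30 min before the test. Locomotor activity counted as number of crossings during 6-min and 30-min sessions. n = 8–10 mice per group; mean ± SEM versus vehicle.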

Mus musculus [18] = test: Sedative activity in Swiss albino mouse assessed as reduction on spontaneous locomotor activity at 20 mg/kg, ip administered 30 mins before test measured for 30 mins; format: ADME, organism-based; design: dose 20 mg/kg, route intraperitoneal; conditions: in vivo, 0.5 h; how it was run: as §4
Mus musculus [19] = test: Sedative activity in Swiss albino mouse assessed as reduction on spontaneous locomotor activity at 30 mg/kg, ip administered 30 mins before test measured for 6 mins; format: ADME, organism-based; design: dose 30 mg/kg, route intraperitoneal; conditions: in vivo, 0.1 h; how it was run: as §4
Mus musculus [20] = test: Sedative activity in Swiss albino mouse assessed as reduction on spontaneous locomotor activity at 30 mg/kg, ip administered 30 mins before test measured for 30 mins; format: ADME, organism-based; design: dose 30 mg/kg, route intraperitoneal; conditions: in vivo, 0.5 h; how it was run: as §4
Mus musculus [21] = test: Anxiolytic activity in Swiss albino mouse assessed as number of punished crossings at 30 mg/kg, ip administered 30 mins before test measured for 60s by four plate test; format: functional; conditions: route intraperitoneal; how it was run: as §2
Mus musculus [22] = organism: Mus musculus; conditions: Swiss albino, 20 mg/kg
Mus musculus [23] = organism: Mus musculus; conditions: Swiss albino, 20 mg/kg; remark: listed apart in the source
Mus musculus [24] = organism: Mus musculus; conditions: Swiss albino, 20 mg/kg; remark: listed apart in the source
Mus musculus [25] = organism: Mus musculus; conditions: Swiss albino, 20 mg/kg; remark: listed apart in the source
Mus musculus [26] = organism: Mus musculus; conditions: Swiss albino, 20 mg/kg; remark: listed apart in the source
Mus musculus [27] = organism: Mus musculus; conditions: Swiss albino, 20 mg/kg; remark: listed apart in the source

Sequence of D(2) dopamine receptor (P61169 whole entry): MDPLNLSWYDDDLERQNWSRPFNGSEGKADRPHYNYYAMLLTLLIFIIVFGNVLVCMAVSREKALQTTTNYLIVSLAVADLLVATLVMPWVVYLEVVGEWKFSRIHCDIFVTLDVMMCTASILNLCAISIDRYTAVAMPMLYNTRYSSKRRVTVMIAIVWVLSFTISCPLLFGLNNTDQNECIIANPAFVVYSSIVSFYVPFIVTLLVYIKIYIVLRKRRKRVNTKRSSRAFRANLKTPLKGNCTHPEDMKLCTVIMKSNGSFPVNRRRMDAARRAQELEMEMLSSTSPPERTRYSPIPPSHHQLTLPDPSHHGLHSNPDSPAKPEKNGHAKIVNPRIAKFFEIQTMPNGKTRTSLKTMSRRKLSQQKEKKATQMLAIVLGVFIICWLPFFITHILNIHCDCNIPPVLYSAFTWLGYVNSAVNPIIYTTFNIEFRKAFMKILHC
Sequence of 5-hydroxytryptamine receptor 2A (P14842 whole entry): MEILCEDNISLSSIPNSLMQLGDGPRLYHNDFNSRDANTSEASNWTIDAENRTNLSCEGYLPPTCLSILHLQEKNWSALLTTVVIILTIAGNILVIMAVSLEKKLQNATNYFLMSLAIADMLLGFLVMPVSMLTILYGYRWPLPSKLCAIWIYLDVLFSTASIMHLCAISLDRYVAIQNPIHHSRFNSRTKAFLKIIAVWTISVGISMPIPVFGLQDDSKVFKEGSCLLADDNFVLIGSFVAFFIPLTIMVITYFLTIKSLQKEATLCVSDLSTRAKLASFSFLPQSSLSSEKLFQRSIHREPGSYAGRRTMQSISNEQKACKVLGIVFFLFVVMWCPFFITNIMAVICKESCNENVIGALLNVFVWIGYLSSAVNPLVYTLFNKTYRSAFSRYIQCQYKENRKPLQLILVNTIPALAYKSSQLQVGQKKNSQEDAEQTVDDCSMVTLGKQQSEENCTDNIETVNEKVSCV

Ki (D(2) dopamine receptor): > 1000 nM
Ki [1]: > 1000 nM
Ki [2]: 76.4 nM
SMILES: Cc1cn2c3c(=O)n(C)c(=O)n(C)c3nc2n1CCCN1CCN(c2ccccc2)CC1

Ki [1]: 297 nM
SMILES: Cn1c(=O)c2c(nc3nc(NCCCN4CCN(c5ccccc5)CC4)c(Br)cn32)n(C)c1=O

SMILES: Cn1c(=O)c2c(nc3n(CCCN4CCN(c5cccc(Cl)c5)CC4)c(-c4ccccc4)cn23)n(C)c1=O
Ki [1]: > 1000 nM

Ki (D(2) dopamine receptor): > 1000 nM
Ki [1]: 813 nM
Ki [2]: 96.5 nM
SMILES: Cn1c(=O)c2c(nc3n(CCCN4CCN(c5ccccc5)CC4)c(-c4ccccc4)cn23)n(C)c1=O

Activity (Mus musculus [3]): Dose-dependent effect
Ki (D(2) dopamine receptor): > 1000 nM
Ki [1]: > 1000 nM
Ki [2]: 24.8 nM
SMILES: Cn1c(=O)c2c(nc3n(CCCN4CCN(c5ccccc5)CC4)ccn23)n(C)c1=O
deltaT (Mus musculus [4]): -0.2 °C
deltaT (Mus musculus [5]): -0.4 °C
deltaT (Mus musculus [6]): -0.4 °C
deltaT (Mus musculus [7]): -1.2 °C
deltaT (Mus musculus [8]): -0.6 °C
deltaT (Mus musculus [9]): -0.4 °C
deltaT (Mus musculus [10]): 0 °C
deltaT (Mus musculus [11]): -0.3 °C
Activity (Rattus norvegicus): Active
Activity (Mus musculus [12]): 4.7
Activity (Mus musculus [13]): 6.3
Activity (Mus musculus [14]): 147.5 s
Activity (Mus musculus [15]): 87.9 s
Activity (Mus musculus [16]): 88.9 s
Activity (Mus musculus [17]): 146.4
Activity (Mus musculus [18]): 255.6
Activity (Mus musculus [19]): 139.2
Activity (Mus musculus [20]): 221

Ki (D(2) dopamine receptor): > 1000 nM
Ki [1]: 91.5 nM
Ki [2]: > 1000 nM
SMILES: Cn1c(=O)c2c(nc3n(CCCN4CCN(c5cccc(Cl)c5)CC4)ccn23)n(C)c1=O

SMILES: COc1ccccc1N1CCN(CCNC(=O)C2Cn3c(nc4c3c(=O)n(C)c(=O)n4C)N2)CC1 (stereo unspecified)
Ki [2]: > 1000 nM

Activity (Mus musculus [3]): Dose-dependent effect
Ki (D(2) dopamine receptor): 839 nM
Ki [1]: > 1000 nM
Ki [2]: 25.4 nM
SMILES: COc1ccccc1N1CCN(CCCn2ccn3c4c(=O)n(C)c(=O)n(C)c4nc23)CC1
deltaT (Mus musculus [5]): -0.6 °C
deltaT (Mus musculus [7]): -0.7 °C
deltaT (Mus musculus [9]): -0.3 °C
Activity (Mus musculus [13]): 2.5
Activity (Mus musculus [21]): 2.5
Activity (Mus musculus [14]): 134.2 s
Activity (Mus musculus [15]): 104.8 s
Activity (Mus musculus [16]): 101.3 s
Activity (Mus musculus [17]): 353.4
Activity (Mus musculus [18]): 925.8
Activity (Mus musculus [19]): 198
Activity (Mus musculus [20]): 567.6
deltaT (Mus musculus [22]): -1.3 °C
deltaT (Mus musculus [23]): -1.8 °C
deltaT (Mus musculus [24]): -1 °C
deltaT (Mus musculus [25]): -1.1 °C
deltaT (Mus musculus [26]): -0.9 °C
deltaT (Mus musculus [27]): -0.5 °C
